Measured values: ChEMBL document CHEMBL1143425, “Paradoxical growth effect of caspofungin observed on biofilms and planktonic cells of five different Candida species” (2007)
≈ marks a conversion by molar mass, not a printed value. Calls of active or inactive are those of the source.

Key:
Candida albicans [1] = test: Antimicrobial activity against Candida albicans BR-A7 grown as planktonic cell after 48 hrs by XTT reduction assay; type: functional
In short: (§1)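 Planktonic broth microdilution followed CLSI M27-A2, with caspofungin dissolved in water. After 48 h, XTT-menadione was added to the wells and plates were kept 1 h at 35°C in the dark. Plates were then centrifuged and supernatant A490 was read. MIC was the lowest concentration giving a 50% decrease in metabolic activity versus drug-free control. Paradoxical growth was defined as ≥20% of control activity above the MIC.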

Candida tropicalis [2] = test: Antimicrobial activity against Candida tropicalis BR-A9 grown as planktonic cell after 48 hrs by XTT reduction assay; type: functional; in short: as §1
Candida parapsilosis [3] = test: Antimicrobial activity against Candida parapsilosis BR-A26 grown as planktonic cell after 48 hrs by XTT reduction assay; type: functional; settings: Lodderomyces parapsilosis; in short: as §1
Candida parapsilosis [4] = test: Antimicrobial activity against Candida parapsilosis BR-A28 grown as planktonic cell after 48 hrs by XTT reduction assay; type: functional; settings: Lodderomyces parapsilosis; in short: as §1
Candida orthopsilosis [5] = test: Antimicrobial activity against Candida orthopsilosis BR-A36 grown as planktonic cell after 48 hrs by XTT reduction assay; type: functional; settings: Lodderomyces orthopsilosis
In short: (§2)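 Planktonic cells were tested by CLSI M27-A2 broth microdilution with caspofungin in water, incubated 48 h. XTT-menadione was added to each well, plates were held 1 h at 35°C in the dark and centrifuged, and supernatant absorbance was read at 490 nm. MIC was defined as 50% decrease in metabolic activity versus drug-free control. PG was defined as ≥20% of control activity at concentrations above MIC.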

Candida metapsilosis [6] = test: Antimicrobial activity against Candida metapsilosis BR-A40 grown as planktonic cell after 48 hrs by XTT reduction assay; type: functional; settings: Lodderomyces metapsilosis; in short: as §2
Candida orthopsilosis [7] = test: Antimicrobial activity against Candida orthopsilosis BR-A38 grown as planktonic cell assessed as concentration producing paradoxical growth after 48 hrs by XTT reduction assay; type: functional; in short: as §2
Candida metapsilosis [8] = test: Antimicrobial activity against Candida metapsilosis BR-A41 grown as planktonic cell after 48 hrs by XTT reduction assay; type: functional; settings: Lodderomyces metapsilosis; in short: as §2
Candida metapsilosis [9] = test: Antimicrobial activity against Candida metapsilosis BR-A44 grown as planktonic cell after 48 hrs by XTT reduction assay; type: functional; settings: Lodderomyces metapsilosis; in short: as §2
Candida parapsilosis [10] = test: Antimicrobial activity against Candida parapsilosis BR-A27 grown as planktonic cell assessed as paradoxical growth after 48 hrs by XTT reduction assay; type: functional, organism-based
In short: (§3)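 Planktonic broth microdilution followed CLSI M27-A2, with caspofungin dissolved in water. After 48 h, XTT-menadione was added to each well and plates were incubated 1 h at 35°C in the dark. Cells were pelleted by centrifugation and the supernatant was read at 490 nm. MIC was the lowest concentration giving a 50% drop in metabolic activity versus the drug-free control. PG was ≥20% of drug-free activity above the MIC.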

Candida parapsilosis [11] = test: Antimicrobial activity against Candida parapsilosis BR-A29 grown as planktonic cell assessed as concentration producing paradoxical growth after 48 hrs by XTT reduction assay; type: functional; in short: as §3
Candida metapsilosis [12] = test: Antimicrobial activity against Candida metapsilosis BR-A42 grown as planktonic cell assessed as paradoxical growth after 48 hrs by XTT reduction assay; type: functional, organism-based; in short: as §2
Candida metapsilosis [13] = test: Antimicrobial activity against Candida metapsilosis BR-A44 grown as planktonic cell assessed as paradoxical growth after 48 hrs by XTT reduction assay; type: functional, organism-based; in short: as §2
Candida parapsilosis [14] = test: Antimicrobial activity against Candida parapsilosis BR-A28 grown as biofilm after 48 hrs by XTT reduction assay; type: functional; settings: Lodderomyces parapsilosis
In short: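 Isolates were grown on Sabouraud agar (30°C, 24 h), then overnight in RPMI 1640 with MOPS, pH 7.0, at 35°C with shaking. Cells were washed and set to ~1 × 10^7 cells/ml, attached 1.5 h at 37°C, and grown 24 h. Biofilms were then exposed to caspofungin in 10 twofold dilutions (2–1,024 μg/ml) for 48 h at 35°C with shaking. Read-out was XTT-menadione, 1 h, 35°C, dark, A490, cell-free blank subtracted. MIC was the 50% drop in activity versus drug-free control. Tested in duplicate.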

Candida metapsilosis [15] = test: Antimicrobial activity against Candida metapsilosis BR-A40 grown as biofilm after 48 hrs by XTT reduction assay; type: functional; settings: Lodderomyces metapsilosis
In short: (§4)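 Sabouraud-grown cells were shaken overnight (18 h, 120 rpm, 35°C) in RPMI 1640 with MOPS at pH 7.0, then washed and set at ~1 × 10^7 cells/ml. Attachment lasted 1.5 h at 37°C, and growth ran 24 h before challenge. Caspofungin was added in RPMI at 2–1,024 μg/ml (10 doublings) for 48 h at 35°C with shaking. XTT-menadione was read at 490 nm after 1 h at 35°C in the dark, with blank wells subtracted. MIC was taken as 50% reduction versus drug-free wells, and PG as >50% of control above MIC. Assays were run in duplicate.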

Candida tropicalis [16] = test: Antimicrobial activity against Candida tropicalis BR-A18 grown as biofilm assessed as paradoxical growth after 48 hrs by XTT reduction assay; type: functional, organism-based
In short: (§5)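 Clinical isolates were grown overnight (18 h, 35°C, 120 rpm) in RPMI 1640 with MOPS, pH 7.0, then washed and set to ~1 × 10^7 cells/ml. Cells attached for 1.5 h at 37°C, 75 rpm, then biofilms grew 24 h. Caspofungin was given as doubling dilutions of 2–1,024 μg/ml for 48 h at 35°C, 75 rpm. Read-out was XTT-menadione in PBS, 1 h at 35°C in the dark, A490, cell-free blank subtracted. MIC was a 50% drop in activity versus drug-free; PG was >50% of control above MIC. Run in duplicate.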

Candida parapsilosis [17] = test: Antimicrobial activity against Candida parapsilosis BR-A25 grown as biofilm assessed as concentration producing paradoxical growth after 48 hrs by XTT reduction assay; type: functional; in short: as §5
Candida orthopsilosis [18] = test: Antimicrobial activity against Candida orthopsilosis BR-A32 grown as biofilm assessed as concentration producing paradoxical growth after 48 hrs by XTT reduction assay; type: functional; in short: as §4
Candida albicans [19] = test: Effect on morphology in Candida albicans grown as planktonic cells assessed as rounding and clumping at 16 ug/ml after 48 hrs; type: functional, organism-based
In short: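 Cells were taken from caspofungin-containing and drug-free wells of the planktonic broth microdilution test after 48 h. They were examined by light microscopy at ×400.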

Candida parapsilosis [20] = test: Effect on morphology in Candida parapsilosis grown as planktonic cells assessed as rounding and clumping at 16 ug/ml after 48 hrs; type: functional, organism-based
In short: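 Clinical isolates were tested by CLSI M27-A2 broth microdilution with caspofungin dissolved in sterile water. After 48 h incubation, cells were taken from drug-containing and drug-free control wells. They were examined by light microscopy at ×400 for hyphae or pseudohyphae, rounding or clumping, and enlarged globose cells.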

Candida albicans [21] = test: Effect on morphology in Candida albicans grown as biofilm assessed as rounding and clumping at 32 ug/ml after 48 hrs; type: functional, organism-based
In short: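 Biofilms formed in RPMI 1640 wells were exposed to caspofungin for 48 h and compared with drug-free control wells. Wells were examined in the plate under an inverted light microscope at ×200 and photographed.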

Candida tropicalis [22] = test: Effect on morphology in Candida tropicalis grown as biofilm assessed as rounding and clumping at 8 ug/ml after 48 hrs; type: functional, organism-based
In short: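 Overnight RPMI 1640 cultures (MOPS, pH 7.0) were washed and set to about 1 × 10^7 cells/ml, then attached to polystyrene wells for 1.5 h at 37°C at 75 rpm. After 24 h biofilm growth, wells were washed and given doubling caspofungin dilutions (2–1,024 μg/ml in RPMI) for 48 h at 35°C at 75 rpm. Biofilms were viewed in situ by inverted light microscopy at ×200 alongside drug-free wells.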

With `CC[C@H](C)C[C@H](C)CCCCCCCCC(=O)N[C@H]1C[C@@H](O)[C@@H](NCCN)NC(=O)[C@@H]2[C@@H](O)CCN2C(=O)[C@H]([C@H](O)CCN)NC(=O)[C@H]([C@H](O)[C@@H](O)c2ccc(O)cc2)NC(=O)[C@@H]2C[C@@H](O)CN2C(=O)[C@H]([C@@H](C)O)NC1=O` [CASPOFUNGIN] the MIC (Candida albicans [1]) was 0.5 µg/mL (≈ 0.457 µM), the MIC (Candida tropicalis [2]) was 1 µg/mL (≈ 0.915 µM) and the MIC (Candida parapsilosis [3]) was 2 µg/mL (≈ 1.83 µM). For the same compound, the MIC (Candida parapsilosis [4]) was 2 µg/mL (≈ 1.83 µM), the MIC (Candida orthopsilosis [5]) was 1 µg/mL (≈ 0.915 µM) and the MIC (Candida metapsilosis [6]) was 1 µg/mL (≈ 0.915 µM). It also gave an Activity (Candida orthopsilosis [7]) of 16 µg/mL, an MIC (Candida metapsilosis [8]) of 2 µg/mL (≈ 1.83 µM) and an MIC (Candida metapsilosis [9]) of 2 µg/mL (≈ 1.83 µM). The Activity (Candida parapsilosis [10]) was “inactive”, the Activity (Candida parapsilosis [11]) was 32 µg/mL and the Activity (Candida metapsilosis [12]) was “inactive”. For the same compound, the Activity (Candida metapsilosis [13]) was “inactive”, the MIC (Candida parapsilosis [14]) was 2 µg/mL (≈ 1.83 µM) and the MIC (Candida metapsilosis [15]) was 2 µg/mL (≈ 1.83 µM). The Activity (Candida tropicalis [16]) was “Active”, the Activity (Candida parapsilosis [17]) was 16 µg/mL and the Activity (Candida orthopsilosis [18]) was 32 µg/mL. The Activity (Candida albicans [19]) was “Active”, the Activity (Candida parapsilosis [20]) was “Active” and the Activity (Candida albicans [21]) was “Active”. The Activity (Candida tropicalis [22]) was “Active”.
